Reference: ChEMBL document CHEMBL5214983, “New Dual P-Glycoprotein (P-gp) and Human Carbonic Anhydrase XII (hCA XII) Inhibitors as Multidrug Resistance (MDR) Reversers in Cancer Cells” (J Med Chem, 2022)

Columns and labels:
[1] = Stability in PBS measured by LC-MS/MS analysis; type: physicochemical; details: buffer
Procedure, shortened: (§1)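 Analyte at 1 μM in PBS or in pooled human plasma, incubated at 37 °C for 0, 30, 60 and 120 min, in triplicate. Internal standard verapamil added, mixture centrifuged, supernatant dried and redissolved. Analyte quantified by LC-MS/MS. Half-life taken from the slope of ln(concentration) versus time. Ketoprofen ethyl ester served as plasma activity reference.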

[2] = Stability in human plasma assessed as half-life measured by LC-MS/MS analysis; type: ADME, cell-free; procedure, shortened: as §1
[3] = biological target: T1, ATP-dependent translocase ABCB1 (Homo sapiens, UniProt P08183); assay: Inhibition of P-gp in doxorubicin-resistant human HT-29 cells overexpressing P-gp assessed as Vmax at 3 uM in presence of 0 to 100 uM doxorubicin […]; type: cell-based; details: ht-29, 3 µM
Procedure, shortened: (§2)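 Cells incubated 20 min with 0–100 μM doxorubicin, alone or with compound at 1 or 3 μM. A parallel set was left a further 10 min at 37 °C, then intracellular drug measured. Doxorubicin extruded (nmol/min/mg protein) plotted against initial concentration and fitted to Michaelis–Menten to give Vmax and Km. Mean ± SD.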

[4] = biological target: T1, ATP-dependent translocase ABCB1; assay: Inhibition of P-gp in doxorubicin-resistant human HT-29 cells overexpressing P-gp assessed as increase in doxorubicin retention 1 uM in presence of 5 uM doxorubicin measured after 24 hrs by spectrophotometric method; type: cell-based; details: ht-29, 24 h
Procedure, shortened: (§3)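 Resistant cells (wild-type, P-gp KO or hCA XII KO; KO lines selected with 1 μg/mL puromycin) exposed to 5 μM doxorubicin alone or with test compound at 1 or 3 μM. Cells washed, trypsinized and extracted in ethanol/0.3 N HCl. Doxorubicin fluorescence read at ex 475/em 553 nm and converted to nmol/mg cell protein with a calibration curve. Mean ± SD, n = 3.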

[5] = biological target: T1, ATP-dependent translocase ABCB1; assay: Inhibition of P-gp in doxorubicin-resistant carbonic anhydrase knockout human A549 cells overexpressing P-gp assessed as Vmax at 3 uM in presence of 0 to 100 uM doxorubicin […]; type: cell-based; details: a549, 3 µM; procedure, shortened: as §2
[6] = biological target: T1, ATP-dependent translocase ABCB1; assay: Inhibition of P-gp in doxorubicin-resistant carbonic anhydrase knockout human A549 cells overexpressing P-gp assessed as Vmax at 1 uM in presence of 0 to 100 uM doxorubicin […]; type: cell-based; details: a549, 1 µM; procedure, shortened: as §2
[7] = biological target: T1, ATP-dependent translocase ABCB1; assay: Inhibition of P-gp in doxorubicin-resistant human A549 cells overexpressing P-gp assessed as increase in doxorubicin retention 1 uM in presence of 5 uM doxorubicin measured after 24 hrs by spectrophotometric method; type: cell-based; details: a549, 24 h; procedure, shortened: as §3
[8] = biological target: T1, ATP-dependent translocase ABCB1; assay: Inhibition of P-gp in human A549 cells overexpressing P-gp assessed as Vmax at 1 uM in presence of 0 to 100 uM doxorubicin […]; type: cell-based; details: a549, 1 µM; procedure, shortened: as §2
[9] = biological target: T1, ATP-dependent translocase ABCB1; assay: Inhibition of P-gp in doxorubicin-resistant human HT-29 cells overexpressing P-gp assessed as Vmax at 1 uM in presence of 0 to 100 uM doxorubicin […]; type: cell-based; details: ht-29, 1 µM; procedure, shortened: as §2
[10] = biological target: T1, ATP-dependent translocase ABCB1; assay: Inhibition of P-gp in doxorubicin-resistant carbonic anhydrase knockout human HT-29 cells overexpressing P-gp assessed as Vmax at 1 uM in presence of 0 to 100 uM doxorubicin […]; type: cell-based; details: ht-29, 1 µM; procedure, shortened: as §2
[11] = biological target: T1, ATP-dependent translocase ABCB1; assay: Inhibition of P-gp in doxorubicin-resistant human A549 cells overexpressing P-gp assessed as increase in doxorubicin retention 3 uM in presence of 5 uM doxorubicin measured after 24 hrs by spectrophotometric method; type: cell-based; details: a549, 24 h; procedure, shortened: as §3
[12] = biological target: T1, ATP-dependent translocase ABCB1; assay: Inhibition of P-gp in human A549 cells overexpressing P-gp assessed as Vmax at 3 uM in presence of 0 to 100 uM doxorubicin […]; type: cell-based; details: a549, 3 µM; procedure, shortened: as §2
[13] = biological target: T1, ATP-dependent translocase ABCB1; assay: Inhibition of P-gp in human HT-29 cells overexpressing P-gp assessed as Vmax at 3 uM in presence of 0 to 100 uM doxorubicin […]; type: cell-based; details: ht-29, 3 µM; procedure, shortened: as §2
[14] = biological target: T1, ATP-dependent translocase ABCB1; assay: Inhibition of P-gp in doxorubicin-resistant human A549 cells overexpressing P-gp assessed as Vmax at 3 uM in presence of 0 to 100 uM doxorubicin […]; type: cell-based; details: a549, 3 µM; procedure, shortened: as §2
[15] = biological target: T1, ATP-dependent translocase ABCB1; assay: Inhibition of P-gp in doxorubicin-resistant carbonic anhydrase knockout human HT-29 cells overexpressing P-gp assessed as Vmax at 3 uM in presence of 0 to 100 uM doxorubicin […]; type: cell-based; details: ht-29, 3 µM; procedure, shortened: as §2
[16] = biological target: T1, ATP-dependent translocase ABCB1; assay: Inhibition of P-gp in human HT-29 cells overexpressing P-gp assessed as Vmax at 1 uM in presence of 0 to 100 uM doxorubicin […]; type: cell-based; details: ht-29, 1 µM; procedure, shortened: as §2
[17] = biological target: T1, ATP-dependent translocase ABCB1; assay: Inhibition of P-gp in doxorubicin-resistant human A549 cells overexpressing P-gp assessed as Vmax at 1 uM in presence of 0 to 100 uM doxorubicin […]; type: cell-based; details: a549, 1 µM; procedure, shortened: as §2
[18] = biological target: T1, ATP-dependent translocase ABCB1; assay: Inhibition of P-gp in doxorubicin-resistant human HT-29 cells overexpressing P-gp assessed as increase in doxorubicin retention 3 uM in presence of 5 uM doxorubicin measured after 24 hrs by spectrophotometric method; type: cell-based; details: ht-29, 24 h; procedure, shortened: as §3

T1 sequence (P08183 whole entry): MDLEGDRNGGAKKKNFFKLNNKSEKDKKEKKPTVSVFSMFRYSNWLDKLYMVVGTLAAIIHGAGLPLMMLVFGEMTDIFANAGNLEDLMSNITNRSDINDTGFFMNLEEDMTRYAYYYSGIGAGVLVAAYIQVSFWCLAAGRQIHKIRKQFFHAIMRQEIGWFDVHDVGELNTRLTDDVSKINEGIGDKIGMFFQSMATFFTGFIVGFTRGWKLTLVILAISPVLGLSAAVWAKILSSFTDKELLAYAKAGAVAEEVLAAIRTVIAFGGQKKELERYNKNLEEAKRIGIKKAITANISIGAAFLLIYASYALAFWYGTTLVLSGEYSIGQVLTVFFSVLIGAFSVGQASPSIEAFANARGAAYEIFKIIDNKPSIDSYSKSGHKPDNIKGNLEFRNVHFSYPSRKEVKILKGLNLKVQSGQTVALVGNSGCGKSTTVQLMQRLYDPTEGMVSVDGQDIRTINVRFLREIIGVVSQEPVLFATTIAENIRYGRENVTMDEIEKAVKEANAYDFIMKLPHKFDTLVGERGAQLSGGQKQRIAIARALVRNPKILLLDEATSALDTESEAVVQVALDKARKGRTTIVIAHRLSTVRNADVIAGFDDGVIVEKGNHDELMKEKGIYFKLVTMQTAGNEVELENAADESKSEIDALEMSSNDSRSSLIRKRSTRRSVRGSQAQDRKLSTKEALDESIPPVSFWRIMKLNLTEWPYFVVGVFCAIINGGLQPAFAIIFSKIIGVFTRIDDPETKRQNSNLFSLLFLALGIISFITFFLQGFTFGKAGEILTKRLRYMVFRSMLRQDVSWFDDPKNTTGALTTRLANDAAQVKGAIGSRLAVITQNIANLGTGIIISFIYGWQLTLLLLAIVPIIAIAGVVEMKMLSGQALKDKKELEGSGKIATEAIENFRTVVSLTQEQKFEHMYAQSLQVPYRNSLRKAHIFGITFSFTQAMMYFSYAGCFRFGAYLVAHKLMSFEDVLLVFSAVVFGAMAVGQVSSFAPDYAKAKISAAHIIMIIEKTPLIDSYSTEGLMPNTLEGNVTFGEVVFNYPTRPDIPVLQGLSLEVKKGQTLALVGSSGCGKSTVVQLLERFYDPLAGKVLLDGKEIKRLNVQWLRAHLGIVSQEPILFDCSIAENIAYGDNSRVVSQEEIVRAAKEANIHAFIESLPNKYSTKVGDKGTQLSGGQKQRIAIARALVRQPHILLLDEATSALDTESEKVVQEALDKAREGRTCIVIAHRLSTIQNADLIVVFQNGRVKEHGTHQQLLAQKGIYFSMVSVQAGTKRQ

Row | Structure (SMILES) | Stability [1] | Stability [2] | also measured
1 | COc1cc(/C=C/C(=O)OCCCN(CCCCCCCOC(=O)c2c3ccccc3cc3ccccc23)CCCOc2ccc3ccc(=O)oc3c2)cc(OC)c1OC | Stable | Stable | –
2 | COc1cc(C(=O)OCCCN(CCCCCOC(=O)c2c3ccccc3cc3ccccc23)CCCOc2ccc3ccc(=O)oc3c2)cc(OC)c1OC | Stable | Stable | –
3 | COc1cc(C(=O)OCCCCCCN(CCCOC(=O)c2c3ccccc3cc3ccccc23)CCCOc2ccc3ccc(=O)oc3c2)cc(OC)c1OC | Stable | Stable | –
4 | COc1cc(/C=C/C(=O)OCCCN(CCCCCOC(=O)c2c3ccccc3cc3ccccc23)CCCOc2ccc3ccc(=O)oc3c2)cc(OC)c1OC | Stable | Stable | –
5 | COc1cc(C(=O)OCCCCCN(CCCOC(=O)c2cc(OC)c(OC)c(OC)c2)CCCOc2ccc3ccc(=O)oc3c2)cc(OC)c1OC | Stable | Stable | Vmax [3]: 3.21 µmol/min; inhibition (INH) [4]: Active; Vmax [5]: 2.74 µmol/min; Vmax [6]: 3.75 µmol/min; inhibition (INH) [7]: Active; Vmax [8]: 2.36 µmol/min; Vmax [9]: 5.3 µmol/min; Vmax [10]: 4.3 µmol/min; inhibition (INH) [11]: Active; Vmax [12]: 2.35 µmol/min; Vmax [13]: 3.12 µmol/min; Vmax [14]: 3.98 µmol/min; Vmax [15]: 3.22 µmol/min; Vmax [16]: 3.29 µmol/min; Vmax [17]: 5.1 µmol/min; inhibition (INH) [18]: Active
6 | COc1cc(C(=O)OCCCCCCCN(CCCOC(=O)c2c3ccccc3cc3ccccc23)CCCOc2ccc3ccc(=O)oc3c2)cc(OC)c1OC | Stable | Stable | –
7 | COc1cc(/C=C/C(=O)OCCCN(CCCCCOC(=O)c2cc(OC)c(OC)c(OC)c2)CCCOc2ccc3ccc(=O)oc3c2)cc(OC)c1OC | Stable | Stable | –
8 | COc1cc(/C=C/C(=O)OCCCCCCN(CCCOC(=O)c2c3ccccc3cc3ccccc23)CCCOc2ccc3ccc(=O)oc3c2)cc(OC)c1OC | Stable | Stable | –
9 | COc1cc(/C=C/C(=O)OCCCCCN(CCCOC(=O)c2cc(OC)c(OC)c(OC)c2)CCCOc2ccc3ccc(=O)oc3c2)cc(OC)c1OC | Stable | Stable | –
10 | COc1cc(/C=C/C(=O)OCCCCCCCN(CCCOC(=O)c2c3ccccc3cc3ccccc23)CCCOc2ccc3ccc(=O)oc3c2)cc(OC)c1OC | Stable | Stable | –
11 | COc1cc(C(=O)OCCCCCCCN(CCCOC(=O)c2cc(OC)c(OC)c(OC)c2)CCCOc2ccc3ccc(=O)oc3c2)cc(OC)c1OC | Stable | Stable | –
12 | COc1cc(/C=C/C(=O)OCCCN(CCCCCCOC(=O)c2cc(OC)c(OC)c(OC)c2)CCCOc2ccc3ccc(=O)oc3c2)cc(OC)c1OC | Stable | Stable | –
13 | COc1cc(/C=C/C(=O)OCCCCCN(CCCOC(=O)/C=C/c2cc(OC)c(OC)c(OC)c2)CCCOc2ccc3ccc(=O)oc3c2)cc(OC)c1OC | Stable | Stable | –
14 | COc1cc(/C=C/C(=O)OCCCN(CCCCCCOC(=O)c2c3ccccc3cc3ccccc23)CCCOc2ccc3ccc(=O)oc3c2)cc(OC)c1OC | Stable | Stable | –
15 | COc1cc(C(=O)OCCCCCN(CCCOC(=O)c2c3ccccc3cc3ccccc23)CCCOc2ccc3ccc(=O)oc3c2)cc(OC)c1OC | Stable | Stable | –
16 | O=C(OCCCCCCCN(CCCOC(=O)c1c2ccccc2cc2ccccc12)CCCOc1ccc2ccc(=O)oc2c1)c1c2ccccc2cc2ccccc12 | Stable | Stable | –
17 | COc1cc(C(=O)OCCCCCCN(CCCOC(=O)c2cc(OC)c(OC)c(OC)c2)CCCOc2ccc3ccc(=O)oc3c2)cc(OC)c1OC | Stable | Stable | Vmax [3]: 3.8 µmol/min; inhibition (INH) [4]: Active; Vmax [5]: 2.92 µmol/min; Vmax [6]: 3.6 µmol/min; inhibition (INH) [7]: Active; Vmax [8]: 2.43 µmol/min; Vmax [9]: 4.73 µmol/min; Vmax [10]: 4.27 µmol/min; inhibition (INH) [11]: Active; Vmax [12]: 2.41 µmol/min; Vmax [13]: 3.28 µmol/min; Vmax [14]: 4.14 µmol/min; Vmax [15]: 3.45 µmol/min; Vmax [16]: 3.21 µmol/min; Vmax [17]: 5.27 µmol/min; inhibition (INH) [18]: Active
18 | COc1cc(/C=C/C(=O)OCCCCCCN(CCCOC(=O)c2cc(OC)c(OC)c(OC)c2)CCCOc2ccc3ccc(=O)oc3c2)cc(OC)c1OC | Stable | Stable | –
19 | COc1cc(/C=C/C(=O)OCCCCCN(CCCOC(=O)c2c3ccccc3cc3ccccc23)CCCOc2ccc3ccc(=O)oc3c2)cc(OC)c1OC | Stable | Stable | –
20 | O=C(OCCCCCN(CCCOC(=O)c1c2ccccc2cc2ccccc12)CCCOc1ccc2ccc(=O)oc2c1)c1c2ccccc2cc2ccccc12 | Stable | Stable | –
21 | COc1cc(/C=C/C(=O)OCCCN(CCCCCCCOC(=O)c2cc(OC)c(OC)c(OC)c2)CCCOc2ccc3ccc(=O)oc3c2)cc(OC)c1OC | Stable | Stable | –
22 | COc1cc(/C=C/C(=O)OCCCCCCCN(CCCOC(=O)/C=C/c2cc(OC)c(OC)c(OC)c2)CCCOc2ccc3ccc(=O)oc3c2)cc(OC)c1OC | Stable | Stable | –
23 | O=C(OCCCCCCN(CCCOC(=O)c1c2ccccc2cc2ccccc12)CCCOc1ccc2ccc(=O)oc2c1)c1c2ccccc2cc2ccccc12 | Stable | Stable | –
24 | COc1cc(C(=O)OCCCN(CCCCCCCOC(=O)c2c3ccccc3cc3ccccc23)CCCOc2ccc3ccc(=O)oc3c2)cc(OC)c1OC | Stable | Stable | –
25 | COc1cc(C(=O)OCCCN(CCCCCCOC(=O)c2c3ccccc3cc3ccccc23)CCCOc2ccc3ccc(=O)oc3c2)cc(OC)c1OC | Stable | Stable | –
26 | COc1cc(/C=C/C(=O)OCCCCCCCN(CCCOC(=O)c2cc(OC)c(OC)c(OC)c2)CCCOc2ccc3ccc(=O)oc3c2)cc(OC)c1OC | Stable | Stable | –
27 | COc1cc(/C=C/C(=O)OCCCCCCN(CCCOC(=O)/C=C/c2cc(OC)c(OC)c(OC)c2)CCCOc2ccc3ccc(=O)oc3c2)cc(OC)c1OC | Stable | Stable | –
